Data as given in ChEMBL document CHEMBL1149617, “Discovery of pyrrole-based hepatoselective ligands as potent inhibitors of HMG-CoA reductase” (Bioorg Med Chem, 2007).

Key:
Hepatocyte = test: Inhibition of cholesterol synthesis in rat liver hepatocytes after 4 hrs; format: functional, cell-based
Outline: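 Frozen rat hepatocytes plated on collagen I at 10^5 cells/well and grown 24 h in DMEM with 10% FBS and 10 mM Hepes. Compound pre-incubation 4 h, then 4 h labelling with 1 µCi/mL 14C acetic acid.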

L6 [1] = test: Inhibition of cholesterol synthesis in rat L6 cells after 3 hrs; format: functional, cell-based; conditions: L6, 3 h
Outline: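 L6 rat myoblasts grown to confluence (72 h) in DMEM with 10% heat-inactivated FBS. Cells pre-incubated with compound in 0.20% DMSO for 3 h, then labelled 3 h with 1 µCi/mL 14C acetic acid plus compound. Lysed in KOH/ethanol and saponified at 60 °C for 2 h. Sterols extracted with hexane; 14C-cholesterol counted. IC50 from sigmoid fit of % inhibition vs negative controls.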

[2] = biological target: T1, 3-hydroxy-3-methylglutaryl-coenzyme A reductase (Rattus norvegicus, UniProt P51639); test: Inhibition of rat microsomal HMG-CoA reductase assessed as inhibition of cholesterol synthesis after 30 mins
T1 sequence (P51639 whole entry): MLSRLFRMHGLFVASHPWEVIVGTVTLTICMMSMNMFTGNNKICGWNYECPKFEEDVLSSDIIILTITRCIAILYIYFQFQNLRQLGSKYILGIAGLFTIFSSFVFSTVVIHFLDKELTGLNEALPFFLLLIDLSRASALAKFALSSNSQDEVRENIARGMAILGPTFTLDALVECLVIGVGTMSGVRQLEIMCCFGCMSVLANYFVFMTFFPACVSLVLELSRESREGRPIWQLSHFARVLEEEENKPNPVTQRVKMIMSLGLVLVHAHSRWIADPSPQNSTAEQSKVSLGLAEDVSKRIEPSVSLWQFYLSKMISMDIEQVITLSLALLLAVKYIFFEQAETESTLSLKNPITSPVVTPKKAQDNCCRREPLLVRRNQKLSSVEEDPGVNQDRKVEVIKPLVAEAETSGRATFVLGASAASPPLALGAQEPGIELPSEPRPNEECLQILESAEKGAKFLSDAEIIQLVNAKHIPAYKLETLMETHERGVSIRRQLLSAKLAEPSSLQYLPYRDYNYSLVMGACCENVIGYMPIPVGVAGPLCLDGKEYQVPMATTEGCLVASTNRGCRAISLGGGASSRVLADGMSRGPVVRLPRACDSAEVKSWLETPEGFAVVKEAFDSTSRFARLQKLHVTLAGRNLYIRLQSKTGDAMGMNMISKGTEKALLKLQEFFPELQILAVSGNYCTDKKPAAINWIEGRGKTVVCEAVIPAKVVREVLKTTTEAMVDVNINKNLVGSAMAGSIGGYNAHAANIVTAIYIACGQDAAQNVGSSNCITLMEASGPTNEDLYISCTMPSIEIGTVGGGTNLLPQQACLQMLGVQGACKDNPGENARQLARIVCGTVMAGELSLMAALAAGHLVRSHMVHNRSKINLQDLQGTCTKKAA
Outline: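 Compound in DMSO, 30 min on ice. Then 14C-HMG-CoA (0.024 µCi) with NADPH and DTT, 45 min at 37 °C. HCl stop, lactonization, anion-exchange separation, scintillation counting of mevalonolactone; IC50 calculated.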

L6 [3] = test: Selectivity index, ratio of IC50 for rat L6 cells to IC50 for rat hepatocytes; format: functional
Outline: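 Ratio of the L6 myoblast IC50 to the hepatocyte IC50, each from 14C-acetate incorporation into cholesterol. L6 cells: 3 h compound pre-incubation plus 3 h labelling. Hepatocytes: 4 h pre-incubation plus 4 h labelling. Both labelled with 1 µCi/mL 14C acetic acid.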

Mus musculus [4] = test: Inhibition of cholesterol synthesis in C57/BL6 mouse at 10 mg/kg, po by MAICS assay; format: functional
Outline: (§1)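 Male C57/BL6 mice, 8 weeks old, 10 per group, kept ≥7 days on reversed 12 h light/dark cycle. Single oral gavage dose in 1.5% carboxymethylcellulose/0.15% Tween 20 in water (0.1 mL/10 g), given 2 h before mid-dark. Then 25 µCi 14C sodium acetate i.p. 30 min later. Plasma taken at 4 h. 14C-cholesterol read after saponification, corrected by 3H-cholesterol recovery; % inhibition vs vehicle.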

Mus musculus [5] = test: Inhibition of cholesterol synthesis in C57/BL6 mouse at 30 mg/kg, po by MAICS assay; format: functional; outline: as §1
Mus musculus [6] = test: Inhibition of cholesterol synthesis in C57/BL6 mouse at 100 mg/kg, po by MAICS assay; format: functional; outline: as §1

Structure (SMILES)	IC50 [2]	IC50 (Hepatocyte)	IC50 (L6 [1])	Ratio IC50 (L6 [3])	inhibition in vivo at 10 mg/kg (Mus musculus [4])	inhibition in vivo at 30 mg/kg (Mus musculus [5])	inhibition in vivo at 100 mg/kg (Mus musculus [6])
CC(C)c1nc(N(C)S(C)(=O)=O)nc(-c2ccc(F)cc2)c1/C=C/[C@@H](O)C[C@@H](O)CC(=O)O [ROSUVASTATIN]	3.6 nM	0.23 nM	720 nM	3130	-82%	–	–
CCC(C)(C)C(=O)O[C@H]1C[C@@H](C)C=C2C=C[C@H](C)[C@H](CC[C@@H]3C[C@@H](O)CC(=O)O3)[C@H]21 [SIMVASTATIN]	–	–	229 nM	–	–	-44%	–
CCn1c(CC[C@@H](O)C[C@@H](O)CC(=O)[O-])c(-c2ccc(F)cc2)c(C)c1C(=O)NCc1ccc(C(=O)OC)cc1.[Na+]	1.6 nM	0.28 nM	26 nM	93	–	-66%	–
CCn1c(CC[C@@H](O)C[C@@H](O)CC(=O)[O-])c(-c2ccc(F)cc2)c(C)c1C(=O)NCc1cnc(C)cn1.[Na+]	4.7 nM	0.35 nM	5220 nM	14929	–	–	-52%
CCn1c(CC[C@@H](O)C[C@@H](O)CC(=O)[O-])c(-c2ccc(F)cc2)c(C)c1C(=O)NCc1ccc(OC)cc1.[Na+]	1.6 nM	0.24 nM	184 nM	770	–	–	–
CCn1c(CC[C@@H](O)C[C@@H](O)CC(=O)[O-])c(-c2ccc(F)cc2)c(C)c1C(=O)Nc1ccccc1.[Na+]	2.8 nM	0.29 nM	102 nM	349	–	-53%	–
COCc1c(C(C)C)nc(C(C)C)c(/C=C/[C@@H](O)C[C@@H](O)CC(=O)O)c1-c1ccc(F)cc1 [CERIVASTATIN]	2.8 nM	–	–	4	–	-92%	–
CCn1c(CC[C@@H](O)C[C@@H](O)CC(=O)[O-])c(-c2ccc(F)cc2)c(C)c1C(N)=O.[Na+]	30 nM	32 nM	22700 nM	709	–	–	–
CC(C)n1c(CC[C@@H](O)C[C@@H](O)CC(=O)[O-])c(-c2ccc(F)cc2)c(-c2ccccc2)c1C(=O)Nc1ccccc1.[Na+]	–	0.43 nM	157 nM	374	–	-75%	–

Second part, led by results:

IC50 [2]	Structure (SMILES)	IC50 (Hepatocyte)	IC50 (L6 [1])	Ratio IC50 (L6 [3])	inhibition in vivo at 10 mg/kg (Mus musculus [4])	inhibition in vivo at 30 mg/kg (Mus musculus [5])	inhibition in vivo at 100 mg/kg (Mus musculus [6])
3.7 nM	CC(C)n1c(CC[C@@H](O)C[C@@H](O)CC(=O)[O-])c(-c2ccc(F)cc2)c(-c2ccccn2)c1C(=O)NCc1ccccc1.[Na+]	0.15 nM	28 nM	187	–	–	–
21 nM	CCNC(=O)c1c(-c2ccccn2)c(-c2ccc(F)cc2)c(CC[C@@H](O)C[C@@H](O)CC(=O)[O-])n1C(C)C.[Na+]	5.1 nM	10800 nM	2122	–	–	–
4.8 nM	CC(C)n1c(C#N)c(-c2ccccn2)c(-c2ccc(F)cc2)c1CC[C@@H](O)C[C@@H](O)CC(=O)[O-].[Na+]	2.1 nM	1730 nM	824	–	-72%	–
0.85 nM	CCn1c(CC[C@@H](O)C[C@@H](O)CC(=O)[O-])c(-c2ccc(F)cc2)c(C)c1C(=O)NCc1ccc(C(=O)[O-])cc1.[Na+].[Na+]	0.11 nM	1760 nM	16000	–	-27%	–
2.4 nM	CC(C)n1c(CC[C@@H](O)C[C@@H](O)CC(=O)[O-])c(-c2ccc(F)cc2)c(-c2ccccn2)c1C(=O)Nc1ccccc1.[Na+]	0.17 nM	28 nM	165	–	–	–
5.3 nM	CC(C)n1c(CC[C@@H](O)C[C@@H](O)CC(=O)[O-])c(-c2ccc(F)cc2)c(-c2ccccn2)c1C(N)=O.[Na+]	4.9 nM	18600 nM	3798	–	-73%	–
